The values below come from publication PMC9055608 (RSC Advances, 2020).

Assay [1] relates to LO2 human normal liver cells. As to the kind of experiment: MTT assay, cytotoxicity against normal cell line LO2. Type of assay: cell-based. Put shortly: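 Cells seeded at about 4000–5000/well and allowed 24 h to adhere. MTT for 4 h, formazan dissolved in DMSO, absorbance read, and inhibition rate per concentration reported.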
In the next assay the test system is DU-145. The experiment in a line: MTT cell proliferation assay, DU-145. The class given is cell-based, human. To be noted: Homo sapiens, DU-145, 72 h. The procedure, abridged: (§1)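 ATCC lines grown in DMEM or RPMI-1640 with 10% heat-inactivated FBS and 1% penicillin/streptomycin at 37 °C, 5% CO2. Log-phase cells seeded at about 4000–5000/well and left to adhere 24 h. Sextuplicate wells, 72 h. MTT for 4 h, then DMSO and absorbance. IC50 taken from dose–response curves.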
(Formazan colour is commonly taken as a measure of viable cells.)

The subject of another assay is SKBR3. As to the kind of experiment: MTT cell proliferation assay, SKBR3. Particulars: Homo sapiens, SK-BR-3, 72 h. Type of assay: cell-based, human. Put shortly:
as §1

The inhibition is the drop in the measured response relative to a control, in per cent. For orientation: IC50 means the midpoint of a concentration-inhibition curve. A lower IC50 goes with greater potency in that assay. In the case of `O=C(/C=C/CCc1ccc(O)cc1)/C=C/c1ccc(O)cc1` [DHDK, (1E,4E)-1,7-Bis(4-hydroxyphenyl)hepta-1,4-dien-3-one], the inhibition at 0.14 µM in assay [1] (Homo sapiens, read-out: Inhibition rate, LO2, DHDK 0.14 μmol·L^−1) is 1.36%. For the same compound, the inhibition at 0.42 µM in assay [1] (Homo sapiens, read-out: Inhibition rate, LO2, DHDK 0.42 μmol·L^−1) is 1.51%. In addition, the inhibition at 1.26 µM in assay [1] (Homo sapiens, read-out: Inhibition rate, LO2, DHDK 1.26 μmol·L^−1) was determined as 1.87%. Moreover, the inhibition at 3.8 µM in assay [1] (Homo sapiens, read-out: Inhibition rate, LO2, DHDK 3.8 μmol·L^−1) was found to be 2.08%. Besides, the inhibition at 11.3 µM in assay [1] (Homo sapiens, read-out: Inhibition rate, LO2, DHDK 11.3 μmol·L^−1) was determined as 2.57%. Also, the “OD value (mean ± SD)” value turned out to be 0.69 ± 0.013 in assay [1] (LO2, DHDK 0.14 μmol·L^−1); 0.68 ± 0.039 in assay [1] (LO2, DHDK 0.42 μmol·L^−1); 0.68 ± 0.022 in assay [1] (LO2, DHDK 1.26 μmol·L^−1); 0.68 ± 0.031 in assay [1] (LO2, DHDK 3.8 μmol·L^−1); 0.68 ± 0.0066 in assay [1] (LO2, DHDK 11.3 μmol·L^−1); 0.67 ± 0.025 in assay [1] (LO2, DHDK 34.0 μmol·L^−1). The compound further returned an Inhibition rate in assay [1] (LO2, DHDK 34.0 μmol·L^−1) of 4.17%. Also, the IC50 in the assay with DU-145 was 4.62 ± 0.22 µM; with SKBR3 it was 1.71 ± 0.1 µM.
